Reference: ChEMBL document CHEMBL3808307, “Triazolylthioacetamide: A Valid Scaffold for the Development of New Delhi Metallo-β-Lactmase-1 (NDM-1) Inhibitors” (ACS Med Chem Lett, 2016)
Active and inactive are the calls of the source. The rule behind the calls is not given here.

Key:
[1] = molecular target: T1, Metallo-beta-lactamase type 2 (Klebsiella pneumoniae, UniProt C7C422); assay: Inhibition of Klebsiella pneumoniae metallo-beta-lactamase NDM-1 expressed in Escherichia coli BL21(DE3) cells preincubated for 60 min followed by addition of cefazolin as substrate by spectrometry method
T1 sequence (C7C422 whole entry): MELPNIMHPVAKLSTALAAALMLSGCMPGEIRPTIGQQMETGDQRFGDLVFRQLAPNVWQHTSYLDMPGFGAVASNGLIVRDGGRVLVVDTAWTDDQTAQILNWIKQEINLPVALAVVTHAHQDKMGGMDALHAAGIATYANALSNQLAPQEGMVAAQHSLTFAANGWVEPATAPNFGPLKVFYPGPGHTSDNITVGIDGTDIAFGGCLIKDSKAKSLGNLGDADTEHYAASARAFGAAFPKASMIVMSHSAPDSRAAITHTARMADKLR
In short: (§1)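 Purified recombinant MβL preincubated with inhibitor for 60 min, then hydrolysis followed by UV spectrometry. Substrate was cefazolin, or imipenem for ImiS, at 26–160 μM. Inhibitor ranged 15 nM to 10 μM. IC50 was the concentration giving a 50% drop in enzyme activity, calculated from kinetic data.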

[2] = molecular target: Metallo-beta-lactamase type 2 (Bacteroides fragilis) (UniProt P25910); assay: Inhibition of Bacteroides fragilis CcrA metallo-beta-lactamase up to 10 uM preincubated for 60 min followed by addition of cefazolin as substrate by spectrometry method; in short: as §1
Sequence of Metallo-beta-lactamase type 2 (Bacteroides fragilis) (P25910 whole entry): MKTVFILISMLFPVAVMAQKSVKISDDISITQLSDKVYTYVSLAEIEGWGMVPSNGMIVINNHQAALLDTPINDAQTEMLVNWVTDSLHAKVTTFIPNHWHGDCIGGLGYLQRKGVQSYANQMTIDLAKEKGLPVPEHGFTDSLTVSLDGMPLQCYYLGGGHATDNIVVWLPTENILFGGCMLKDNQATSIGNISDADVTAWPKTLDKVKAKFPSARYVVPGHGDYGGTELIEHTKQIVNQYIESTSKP

[3] = test system: Aeromonas veronii bv. sobria; assay: Inhibition of Aeromonas veronii bv. sorbia Metallo-beta-lactamase ImiS up to 10 uM preincubated for 60 min followed by addition of imipenem as substrate by spectrometry method; in short: as §1
[4] = test system: Stenotrophomonas maltophilia; assay: Inhibition of Stenotrphomonas maltophilia metallo-beta-lactamase L1 up to 10 uM preincubated for 60 min followed by addition of cefazolin as substrate by spectrometry method; in short: as §1
[5] = molecular target: T1, Metallo-beta-lactamase type 2; assay: Mixed type inhibition of Klebsiella pneumoniae metallo-beta-lactamase NDM-1 expressed in Escherichia coli BL21(DE3) cells assessed as hydrolysis of cefazolin preincubated for 60 min followed by addition of cefazolin by Lineweaver-Burk plot analysis
In short: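 Purified recombinant NDM-1 preincubated with inhibitor for 60 min. Cefazolin hydrolysis was then followed by UV spectrometry, with substrate varied 26–160 μM and inhibitor at 0, 0.25, 0.5 and 1.0 μM. Mode was taken from Lineweaver–Burk plots. Ki came from replots of slope and intercept […].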

SMILES	IC50 [1]	inhibition [2]	inhibition [3]	inhibition [4]	Ki [5]
O=C(CSc1nnc(-c2ccccc2O)[nH]1)Nc1cccc(Cl)c1	160 nM	inactive	inactive	inactive	–
O=C(CSc1nnc(-c2ccc(O)cc2)[nH]1)Nc1cccc(Cl)c1	370 nM	inactive	inactive	inactive	630 nM
CCCCc1ccc(NC(=O)CSc2nnc(-c3ccccc3O)[nH]2)cc1	160 nM	inactive	inactive	inactive	–
CCc1ccccc1NC(=O)CSc1nnc(-c2ccc(O)cc2)[nH]1	1500 nM	inactive	inactive	inactive	–
Cc1ccccc1NC(=O)CSc1nnc(-c2ccccc2N)[nH]1	1900 nM	inactive	inactive	inactive	–
Nc1ccccc1-c1nnc(SCC(=O)Nc2ccccc2Cl)[nH]1	610 nM	inactive	inactive	inactive	–
Nc1ccccc1-c1nnc(SCC(=O)Nc2ccccc2)[nH]1	330 nM	inactive	inactive	inactive	–
CCCCc1ccc(NC(=O)CSc2nnc(-c3ccccc3N)[nH]2)cc1	160 nM	inactive	inactive	inactive	490 nM
Cc1ccccc1NC(=O)CSc1nnc(-c2ccccc2)[nH]1	190 nM	inactive	inactive	inactive	–
O=C(CSc1nnc(-c2ccccc2)[nH]1)Nc1ccccc1Cl	350 nM	inactive	inactive	inactive	–
O=C(CSc1nnc(-c2ccc(O)cc2)[nH]1)Nc1ccccc1	1200 nM	inactive	inactive	inactive	–
O=C(CSc1nnc(-c2ccccc2O)[nH]1)Nc1ccccc1	420 nM	inactive	inactive	inactive	–
CCCCc1ccc(NC(=O)CSc2nnc(-c3ccccc3)[nH]2)cc1	150 nM	inactive	inactive	inactive	–
Nc1ccccc1-c1nnc(SCC(=O)Nc2cccc(Cl)c2)[nH]1	230 nM	inactive	inactive	inactive	–
O=C(CSc1nnc(-c2ccccc2)[nH]1)Nc1ccccc1	170 nM	inactive	inactive	inactive	–
CCc1ccccc1NC(=O)CSc1nnc(-c2ccccc2)[nH]1	990 nM	inactive	inactive	inactive	–
Cc1ccccc1NC(=O)CSc1nnc(-c2ccccc2O)[nH]1	160 nM	inactive	inactive	inactive	–
O=C(CSc1nnc(-c2ccc(O)cc2)[nH]1)Nc1ccccc1Cl	520 nM	inactive	inactive	inactive	–
CCCCc1ccc(NC(=O)CSc2nnc(-c3ccc(O)cc3)[nH]2)cc1	480 nM	inactive	inactive	inactive	–
CCc1ccccc1NC(=O)CSc1nnc(-c2ccccc2O)[nH]1	930 nM	inactive	inactive	inactive	–
O=C(CSc1nnc(-c2ccccc2O)[nH]1)Nc1ccccc1Cl	980 nM	inactive	inactive	inactive	–
Cc1ccccc1NC(=O)CSc1nnc(-c2ccc(O)cc2)[nH]1	980 nM	inactive	inactive	inactive	–
O=C(CSc1nnc(-c2ccccc2)[nH]1)Nc1cccc(Cl)c1	690 nM	inactive	inactive	inactive	–
CCc1ccccc1NC(=O)CSc1nnc(-c2ccccc2N)[nH]1	450 nM	inactive	inactive	inactive	–
